Measured values reported in ChEMBL document CHEMBL4311965, “Antimicrobial activity of amphipathic α,α-disubstituted β-amino amide derivatives against ESBL - CARBA producing multi-resistant bacteria; effect of halogenation, lipophilicity and cationic character” (Eur J Med Chem, 2019).
Values after ≈ are worked out from the molar mass of the structure shown.

Key:
Staphylococcus aureus [1] = assay: Antibacterial activity against Staphylococcus aureus ATCC 9144 cultured in MHB medium assessed as no bacterial growth incubated at 37 degC for 24 hrs by microdilution susceptibility test; assay type: functional; conditions: ATCC 9144, 24 h
Summary of the method: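 Broth microdilution per CLSI M07-A9 with modifications. Inoculum about 2.5–3 x 10⁴ cells/mL in Mueller-Hinton broth, mixed 1:1 with test derivative. DMSO stocks diluted in double-distilled water, final DMSO <1%. Incubation 24 h at 37 °C (20 °C for C. glutamicum). Growth and sterility controls included; oxytetracycline reference.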

HepG2 = assay: Cytotoxicity against human HepG2 cells assessed as reduction in cell viability incubated for 4 hrs by CellTiter 96 Aqueous One Solution Reagent based assay; conditions: HepG2, 4 h
Summary of the method: (§1)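 HepG2 and MRC-5 cells seeded at 35 000 and 15 000 cells/well respectively, then held overnight at 37 °C, 5% CO₂. Compounds in serum-free MEM Earle's applied for 4 h. MTS reagent (CellTiter 96 AQueous One) added for a further 1 h, absorbance read at 485 nm. Survival expressed relative to medium (negative) and Triton X-100 (positive) controls.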

MRC5 = assay: Cytotoxicity against human MRC5 cells assessed as reduction in cell viability incubated for 4 hrs by CellTiter 96 Aqueous One Solution Reagent based assay; conditions: MRC5, 4 h; summary of the method: as §1
[2] = Selectivity index, ratio of EC50 for hemolytic activity against human RBC to MIC for antibacterial activity against Escherichia coli ATCC 25922; assay type: toxicity; conditions: human red blood cells (RBC)
Summary of the method: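 Selectivity index is the RBC haemolysis EC50 divided by the MIC against the E. coli or S. aureus reference strain.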

Staphylococcus aureus [3] = assay: Antibacterial activity against multidrug-resistant Staphylococcus aureus N315 cultured in MHB medium assessed as reduction in bacterial growth incubated for 24 hrs by microdilution susceptibility test; assay type: functional; conditions: N315, 24 h
Summary of the method: (§2)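 Broth microdilution per CLSI M07-A9 (modified). Working solutions made from concentrated DMSO stocks kept at r.t., diluted in double-distilled water, final DMSO <1%. Inoculum 1–1.2 x 10⁶ cells/mL in Mueller-Hinton broth, mixed 1:1 with compound. 37 °C, 24 h, four parallels. Read as OD₆₀₀. Where precipitation left residual OD, the point of major OD decrease was taken as the inhibitory concentration.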

Staphylococcus aureus [4] = assay: Antibacterial activity against multidrug-resistant Staphylococcus aureus NCTC 10442 cultured in MHB medium assessed as reduction in bacterial growth incubated for 24 hrs by microdilution susceptibility test; assay type: functional; conditions: NCTC 10442, 24 h; summary of the method: as §2
Staphylococcus aureus [5] = assay: Antibacterial activity against multidrug-resistant Staphylococcus aureus 85/2082 cultured in MHB medium assessed as reduction in bacterial growth incubated for 24 hrs by microdilution susceptibility test; assay type: functional; conditions: 85/2082, 24 h; summary of the method: as §2
Enterococcus faecium [6] = assay: Antibacterial activity against multidrug-resistant Enterococcus faecium 50901530 cultured in BHIB medium assessed as reduction in bacterial growth incubated for 24 hrs by microdilution susceptibility test; assay type: functional; conditions: Enterococcus faecium, 50901530, 24 h
Summary of the method: (§3)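 Enterococci grown in Brain Heart Infusion broth, otherwise broth microdilution per CLSI M07-A9 (modified). Concentrated DMSO stocks kept at r.t. and diluted in double-distilled water, final DMSO <1%. Inoculum 1–1.2 x 10⁶ cells/mL mixed 1:1 with compound. 37 °C, 24 h, four parallels. OD₆₀₀ read-out, lowest concentration with no growth.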

Enterococcus faecium [7] = assay: Antibacterial activity against multidrug-resistant Enterococcus faecium 50758899 cultured in BHIB medium assessed as reduction in bacterial growth incubated for 24 hrs by microdilution susceptibility test; assay type: functional; conditions: Enterococcus faecium, 50758899, 24 h; summary of the method: as §3
Enterococcus faecium [8] = assay: Antibacterial activity against multidrug-resistant Enterococcus faecium TUH50-22 cultured in BHIB medium assessed as reduction in bacterial growth incubated for 24 hrs by microdilution susceptibility test; assay type: functional; conditions: TUH50-22, 24 h; summary of the method: as §3
Escherichia coli [9] = assay: Antibacterial activity against multidrug-resistant Escherichia coli 50579417 producing oxcillinase-48 cultured in MHB medium assessed as reduction in bacterial growth incubated for 24 hrs by microdilution susceptibility test; assay type: functional; conditions: Escherichia coli, 50579417, 24 h; summary of the method: as §2
Escherichia coli [10] = assay: Antibacterial activity against multidrug-resistant Escherichia coli 50739822 producing New Delhi metallo-beta-lactamase-1 cultured in MHB medium assessed as reduction in bacterial growth incubated for 24 hrs by microdilution susceptibility test; assay type: functional; conditions: Escherichia coli, 50739822, 24 h; summary of the method: as §2
Pseudomonas aeruginosa = assay: Antibacterial activity against multidrug-resistant Pseudomonas aeruginosa K34-7 producing Verona integron encoded metallo beta-lactamse-2 cultured in MHB medium assessed as reduction in bacterial growth incubated for 24 hrs by microdilution susceptibility test; assay type: functional; conditions: K34-7, 24 h; summary of the method: as §2
Klebsiella pneumoniae [11] = assay: Antibacterial activity against multidrug-resistant Klebsiella pneumoniae K66-45 producing New Delhi metallo-beta-lactamase-1 cultured in MHB medium assessed as reduction in bacterial growth incubated for 24 hrs by microdilution susceptibility test; assay type: functional; conditions: K66-45, 24 h; summary of the method: as §2
Klebsiella pneumoniae [12] = assay: Antibacterial activity against multidrug-resistant Klebsiella pneumoniae 50625602 producing oxcillinase-245 cultured in MHB medium assessed as reduction in bacterial growth incubated for 24 hrs by microdilution susceptibility test; assay type: functional; conditions: Klebsiella pneumoniae, 50625602, 24 h; summary of the method: as §2
Acinetobacter baumannii = assay: Antibacterial activity against multidrug-resistant Acinetobacter baumannii K63-58 producing oxcillinase-23 cultured in MHB medium assessed as reduction in bacterial growth incubated for 24 hrs by microdilution susceptibility test; assay type: functional; conditions: K63-58, 24 h; summary of the method: as §2
[13] = Aqueous solubility of the compound in DMSO; assay type: physicochemical

Compound	MIC (Staphylococcus aureus [1]) [µg/mL]	EC50 (HepG2) [µg/mL]	EC50 (MRC5) [µg/mL]	selectivity ratio [2]	MIC (Staphylococcus aureus [3]) [µg/mL]	MIC (Staphylococcus aureus [4]) [µg/mL]	MIC (Staphylococcus aureus [5]) [µg/mL]	MIC (Enterococcus faecium [6]) [µg/mL]	MIC (Enterococcus faecium [7]) [µg/mL]	MIC (Enterococcus faecium [8]) [µg/mL]	MIC (Escherichia coli [9]) [µg/mL]	MIC (Escherichia coli [10]) [µg/mL]	MIC (Pseudomonas aeruginosa) [µg/mL]	MIC (Klebsiella pneumoniae [11]) [µg/mL]	MIC (Klebsiella pneumoniae [12]) [µg/mL]	MIC (Acinetobacter baumannii) [µg/mL]	solubility [13]
NCCNCC(CN)(Cc1ccccc1Br)Cc1ccccc1Br	16 (≈ 35.1 µM)	18 (≈ 39.5 µM)	8 (≈ 17.6 µM)	13	8 (≈ 17.6 µM)	16 (≈ 35.1 µM)	8 (≈ 17.6 µM)	16 (≈ 35.1 µM)	16 (≈ 35.1 µM)	16 (≈ 35.1 µM)	16 (≈ 35.1 µM)	16 (≈ 35.1 µM)	32 (≈ 70.3 µM)	16 (≈ 35.1 µM)	16 (≈ 35.1 µM)	16 (≈ 35.1 µM)	
NCCNCC(CN)(Cc1cc(Br)cc(Br)c1)Cc1cc(Br)cc(Br)c1	2 (≈ 3.26 µM)	12 (≈ 19.6 µM)	15 (≈ 24.5 µM)	6	4 (≈ 6.52 µM)	4 (≈ 6.52 µM)	8 (≈ 13 µM)	4 (≈ 6.52 µM)	4 (≈ 6.52 µM)	4 (≈ 6.52 µM)	16 (≈ 26.1 µM)	8 (≈ 13 µM)	16 (≈ 26.1 µM)	8 (≈ 13 µM)	16 (≈ 26.1 µM)	8 (≈ 13 µM)	
NCCNC(=O)C(CN)(Cc1ccc(C(F)(F)F)cc1)Cc1ccc(C(F)(F)F)cc1	8 (≈ 17.9 µM)		16 (≈ 35.8 µM)	18	> 32	> 32	> 32	16 (≈ 35.8 µM)	32 (≈ 71.5 µM)	8 (≈ 17.9 µM)	> 32	32 (≈ 71.5 µM)	> 32	> 32	32 (≈ 71.5 µM)	> 32	Soluble
N=C(N)NCCNC(=O)C(CNC(=N)N)(Cc1ccc(F)c2ccccc12)Cc1ccc(F)c2ccccc12	2 (≈ 3.76 µM)			21	4 (≈ 7.52 µM)	4 (≈ 7.52 µM)	4 (≈ 7.52 µM)	4 (≈ 7.52 µM)	16 (≈ 30.1 µM)	8 (≈ 15 µM)	32 (≈ 60.2 µM)	32 (≈ 60.2 µM)	> 32	> 32	> 32	> 32	
NCCNCC(CN)(Cc1cc(C(F)(F)F)cc(C(F)(F)F)c1)Cc1cc(C(F)(F)F)cc(C(F)(F)F)c1	4 (≈ 7.02 µM)	7 (≈ 12.3 µM)	14 (≈ 24.6 µM)	6	8 (≈ 14 µM)	8 (≈ 14 µM)	8 (≈ 14 µM)	8 (≈ 14 µM)	8 (≈ 14 µM)	4 (≈ 7.02 µM)	8 (≈ 14 µM)	8 (≈ 14 µM)	32 (≈ 56.2 µM)	8 (≈ 14 µM)	8 (≈ 14 µM)	8 (≈ 14 µM)	
N#CC(Cc1cc(C(F)(F)F)cc(C(F)(F)F)c1)(Cc1cc(C(F)(F)F)cc(C(F)(F)F)c1)C(=O)NCCN	16 (≈ 27.6 µM)	20 (≈ 34.5 µM)	12 (≈ 20.7 µM)	9	> 32	32 (≈ 55.2 µM)	32 (≈ 55.2 µM)	16 (≈ 27.6 µM)	8 (≈ 13.8 µM)	8 (≈ 13.8 µM)	> 32	> 32	> 32	> 32	> 32	> 32	Soluble
NCCNCC(CN)(Cc1ccc(F)c2ccccc12)Cc1ccc(F)c2ccccc12	2 (≈ 4.61 µM)	12 (≈ 27.7 µM)	9 (≈ 20.8 µM)	7	4 (≈ 9.23 µM)	4 (≈ 9.23 µM)	4 (≈ 9.23 µM)	4 (≈ 9.23 µM)	4 (≈ 9.23 µM)	4 (≈ 9.23 µM)	8 (≈ 18.5 µM)	4 (≈ 9.23 µM)	16 (≈ 36.9 µM)	8 (≈ 18.5 µM)	8 (≈ 18.5 µM)	8 (≈ 18.5 µM)	
NCCNC(=O)C(CN)(Cc1ccccc1C(F)(F)F)Cc1ccccc1C(F)(F)F	32 (≈ 71.5 µM)	45 (≈ 101 µM)	42 (≈ 93.9 µM)	10	> 32	> 32	> 32	32 (≈ 71.5 µM)	> 32	> 32	> 32	> 32	> 32	> 32	> 32	> 32	Soluble
N=C(N)NCCNC(=O)C(CNC(=N)N)(Cc1cc(C(F)(F)F)cc(C(F)(F)F)c1)Cc1cc(C(F)(F)F)cc(C(F)(F)F)c1	2 (≈ 3 µM)	> 64	> 64	50	4 (≈ 5.99 µM)	8 (≈ 12 µM)	8 (≈ 12 µM)	4 (≈ 5.99 µM)	8 (≈ 12 µM)	4 (≈ 5.99 µM)	32 (≈ 47.9 µM)	32 (≈ 47.9 µM)	32 (≈ 47.9 µM)	> 32	> 32	> 32	
N=C(N)NCCNC(=O)C(CNC(=N)N)(Cc1cc(Br)cc(Br)c1)Cc1cc(Br)cc(Br)c1	1 (≈ 1.41 µM)	> 64	> 64	26	2 (≈ 2.81 µM)	2 (≈ 2.81 µM)	2 (≈ 2.81 µM)	4 (≈ 5.63 µM)	4 (≈ 5.63 µM)	2 (≈ 2.81 µM)	8 (≈ 11.3 µM)	8 (≈ 11.3 µM)	16 (≈ 22.5 µM)	16 (≈ 22.5 µM)	16 (≈ 22.5 µM)	16 (≈ 22.5 µM)	
